Bioassay records deposited in PubChem by several laboratories.
VIM-2 inh: inhibitors of Pseudomonas aeruginosa VIM-2 metallo-beta-lactamase; purified VIM-2, nitrocefin hydrolysis, epi-absorbance fluorescence; inhibition, % at 5.6 µM; 0.89% of 290,000 active; AID 1527;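 active = inhibition above the mean of all tested compounds plus 3 SD, cutoff set per screening run, cut at about 7.5% in these data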;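 also: red hydrolysis product quenches plate fluorescence so inhibitors raise well fluorescence; 0% = enzyme with DMSO and 100% = DMSO without enzyme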
Yeast superoxide: yeast age-related superoxide inhibition as caloric restriction mimetic; superoxide response (% of plate mean), % at 10 µM; 0.18% of 330,000 active; S. cerevisiae aged cells, superoxide DHE fluorescence; hits give low values;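 active = superoxide response under a set limit, about three screen SD below normal, cut at about 65% in these data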;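 also: yeast aged for seven days with compound at 30 °C before DHE staining; 100% = average MFI of all compound-treated wells on the plate with controls excluded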
IMP-1 inhibitor: blocks Pseudomonas aeruginosa IMP-1 metallo-beta-lactamase; inhibition, % at 5.6 µM; 0.45% of 290,000 active; purified IMP-1, nitrocefin hydrolysis, epi-absorbance fluorescence;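 active = inhibition above the mean plus 3 SD of all compounds in the same screening run, cut at about 4.5% in these data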;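 also: 0% = IMP-1 with DMSO and 100% = DMSO wells lacking enzyme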
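System: purified IMP-1; amount: IMP-1 0.2 nM before substrate addition; compound: single dose, 5.6 µM; times: 25 °C, 15 min preincubation, 25 min reaction; signal: Epi-absorbance via hydrolysed-nitrocefin quenching of white-plate fluorescence, 480/530 nm, EDTA stop; benchmarks: DMSO with and without IMP-1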
PHOSPHO1 block: blocks human PHOSPHO1 phosphatase activity; Q8TCT1; recombinant PHOSPHO1, absorbance phosphatase assay; inhibition, % at 13.3 µM; 1.1% of 290,000 active; AID 1565; in the data active = inhibition above about 60%
Target sequence (Q8TCT1 whole entry, looked up): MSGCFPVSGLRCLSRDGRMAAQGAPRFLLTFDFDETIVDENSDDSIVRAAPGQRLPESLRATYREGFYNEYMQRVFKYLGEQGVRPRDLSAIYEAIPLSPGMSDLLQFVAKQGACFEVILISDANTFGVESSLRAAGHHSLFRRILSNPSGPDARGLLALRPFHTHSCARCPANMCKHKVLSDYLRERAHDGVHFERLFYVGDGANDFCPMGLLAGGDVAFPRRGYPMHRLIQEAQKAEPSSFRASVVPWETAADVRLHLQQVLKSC
PvdQ acylase: blocks Pseudomonas aeruginosa PvdQ acylase activity | purified PvdQ acylase, fluorescence plate reader | inhibition, % at 10 µM | 0.063% of 340,000 active; in the data active = inhibition above about 30%, passing the limit was not always enough;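 also: 0% = vehicle neutral wells and 100% = reference inhibitor wells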
The depositor's hits bear a star; . = no result shown. Most compounds without a hit are left out; they make up all but 2.2% or so of the library.

SMILES	VIM-2 inh	Yeast superoxide	IMP-1 inhibitor	PHOSPHO1 block	PvdQ acylase
Cc1ccc(NC(=O)CSc2ccc(-c3cccnc3)nn2)c(C)c1	-3	88	-5	73*	8
CSCCC(NC(=O)c1ccc(Cl)cc1Cl)C(=O)NNC(=O)c1ccncc1 (configuration not stated)	.	85	.	.	-1
Cc1ccc(/C=C2/NC(=O)N(Cc3ccccc3)C2=O)o1	1	93	-1	-10	-13
c1ccc2c(c1)nnn2Cc1nnc2sc(-c3ccncc3)nn12	5	129	1	79*	-11
COc1ccc(-n2c(COc3ccc(C)cc3)nnc2SCc2ccc(C#N)cc2)cc1	-4	90	-2	73*	-5
O=c1cccccc1NCc1ccccc1	-3	102	-1	16	2
COc1cccc2sc3ccc(C#CC4(N)CCCCC4)cc3c(=O)c12	9.0*	115	-2	31	-17
c1ccc(Cc2nn3c(C4COc5ccccc5O4)nnc3s2)cc1 (configuration not stated)	-1	108	0	62*	-22
Cc1ccc(CN(C)C(=O)CSc2nnc3n2CCCCC3)c(C)c1	.	108	.	.	12
O=[N+]([O-])/C(=C\Nc1ccccc1Cl)S(=O)(=O)c1ccccc1	-2	105	1	87*	-16
Cc1cccc(C(C#N)c2ccc(Cl)nn2)c1 (configuration not stated)	0	94	-1	4	89*
CCN1CCN(C(=O)C(C)Sc2nc3nc(C)cc(C)n3n2)CC1 (configuration not stated)	.	111	.	.	-14
CCOc1ccccc1N(CC(=O)N1CCCCCC1)S(C)(=O)=O	-1	89	-2	27	-7
COc1ccc(NC(=O)CC2C(=O)Nc3ccccc3N2CC(=O)N2CCCC2)cc1 (configuration not stated)	.	100	.	.	-12
NC(=O)c1c(N)sc2c1CCCC2	-1	103	0	92*	-4
Cc1cccc(NC(=S)NNC(=O)CCn2nc(C)c([N+](=O)[O-])c2C)c1	8.2*	85	-7	-8	13
O=C1c2ccccc2C(=O)N1c1ccc(Br)c2cccnc12	3	106	0	32	-14
COC(=O)c1cc(S(=O)(=O)NCCc2ccc(SC)cc2)c[nH]1	-1	82	34*	18	-19
Clc1ccc2ccc3cccnc3c2n1	0	93	-6	61*	-4
O=C(O)c1ccc(C2Nc3ccccc3C(=O)N2Cc2ccccc2)cc1 (configuration not stated)	0	114	-1	4	-17
CCC(=O)NC(=S)NNC(=O)c1ccc(O)cc1	-5	98	-4	81*	-9
CCN1CCN(c2ccc(NC(=O)c3ccc4c(c3)[nH]c(=O)n4Cc3ccc(OC)cc3)cc2)CC1	11*	91	-2	3	-12
Cc1ccccc1Nc1nc(CSc2nnnn2-c2ccccc2)cs1	-1	85	-1	95*	-5
COc1ccc2c(c1)[nH]c1c(=O)n(CCN(C)C)cnc12	0	109	-3	-4	4
Cc1cc(=O)oc2c3c(cc(OCC(=O)N[C@@H](C)C(=O)O)c12)OC(C)(C)CC3	8.5*	115	-4	27	1
SMILES	VIM-2 inh	Yeast superoxide	IMP-1 inhibitor	PHOSPHO1 block	PvdQ acylase
O=C(Nc1cc2c(cc1Cl)-c1ccc([N+](=O)[O-])cc1C2=NO)C(F)(F)F	.	.	.	.	-8
Cc1ccc(OCC(=O)Nc2ccc(N(C)C)cc2)cc1	-1	93	-2	81*	8
Cc1nc(NCCN2CCOCC2)c2oc3ccccc3c2n1	4	100	-3	-6	-13
Cc1ccc(N2C(=S)N=C(Nc3ccccc3C)C23CCOC(C)(C)C3)cc1 (configuration not stated)	-2	95	1	70*	-12
CC(NC(=O)C1CCN(C(=O)c2ccc(F)cc2)CC1)c1ccc(-n2ccnc2)cc1 (configuration not stated)	.	113	.	.	-6
O=C(CN1CCCCCC1)Nc1cc(C(F)(F)F)ccc1Cl	0	94	-2	11	-5
Clc1ccc(OCc2nnc(SCc3nc4ccccc4[nH]3)n2Cc2ccco2)cc1	-3	68	-2	74*	4
Cc1cccc(N=C2Sc3nc4c(C)c(C)ccc4cc3CN2CCN2CCOCC2)c1	-2	99	-2	81*	4
O=c1c2ccccc2nc(-c2ccco2)n1CCCn1ccnc1	8.1*	76	-3	23	-13
N#CC(c1ccc(Cl)nn1)c1ccccc1Cl (configuration not stated)	-5	104	-3	-7	108*
COc1ccc(NC(=S)NCCCCCC(=O)C[N+](=O)[O-])cc1	0	98	0	77*	-13
O=C(NC1CCSC1)c1cccc(Cl)c1 (configuration not stated)	1	108	1	25	81*
Cc1cc(C(=O)CSc2nnc(-c3ccco3)o2)c(C)n1CC1COc2ccccc2O1 (configuration not stated)	1	.	2	91*	-13
Cc1ccc(C(C#N)c2ccc(Cl)nn2)cc1 (configuration not stated)	0	97	-2	-20	86*
CCC(=O)Nc1cc2nn(-c3ccc(OC)cc3)nc2cc1C	-3	92	-2	18	-8
O=C(NC1CCN(Cc2ccccc2)CC1)c1cc(S(=O)(=O)N2CCOCC2)ccc1Cl	.	.	.	.	8
O=C(Cc1c[nH]c2ccccc12)NCc1ccncc1	0	106	-1	-18	-21
COc1cc(/C=N/NC(=O)COc2ccc(C)cc2)ccc1OC(=O)c1cccs1	-1	106	-4	-18	-6
CCN(CC)CCN(C(=O)c1ccc2c(c1)CCCC2)c1nc2c(C)cccc2s1	-2	98	-3	9	-15
O=C(O)c1ccc(Cl)c2c1C1C=CCC1C(c1ccccn1)N2 (configuration not stated)	-1	98	0	83*	.
CCCn1c(SCC(=O)c2cc(C)n(-c3cc(C)on3)c2C)n[nH]c1=O	.	.	.	.	6
Cc1nn(CC(=O)Nc2ccccc2C(F)(F)F)c(=O)c2cccn12	2	104	1	12	-11
Cc1ccc(S(=O)(=O)N2CCC(C(=O)NC3CC(C)(C)NC(C)(C)C3)CC2)cc1	-1	101	-2	53	-18
Cc1cc(/C=C2\SC(=Nc3ccccc3)NC2=O)c(C)n1-c1ccc(S(N)(=O)=O)cc1	0	106	1	24	2
Cc1c(NC(=S)N/N=C/c2ccc(N(C)C)cc2)c(=O)n(-c2ccccc2)n1C	1	100	-1	5	-9
CCCC(=O)Nc1nc(C)c(-c2csc(Nc3ccc(Cl)cc3)n2)s1	-5	.	-2	20	21
COc1cc(CCC(=O)OCC(=O)Nc2ccc(C)cc2Cl)cc(OC)c1OC	1	101	-2	15	-15
O=C(COC(=O)c1ccc(O)cc1O)NC1CC1	.	105	.	.	-12
O=[N+]([O-])c1ccc(N2CCSCC2)cc1	-4	112	-1	39	54*
O=C(Nc1nccs1)[C@@H]1CCCN1C(=O)c1cccs1	0	93	-2	36	-11
